Shown are actives, neighbours in structure and some others; about 2% of the full set was active somewhere.
SR-BI DiI inh: inhibitors of mouse SR-BI mediated HDL lipid uptake; Q61009; ldlA[mSR-BI] CHO cells, DiI-HDL uptake fluorescence, 3 h; inhibition, % at 12.5 µM; 0.96% of 320,000 active; AID 488896;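 active = mean replicate inhibition of at least 70% and a set share of replicates each scoring 70 or more; inconclusive = meets just one of the two criteria; inactive = fails both criteria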;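 note: 0% = median of neutral control wells and 100% = median of positive control wells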
SR-BI DiI-HDL act: SR-BI HDL lipid transfer activation; CHO ldlA[mSR-BI] cells, DiI-HDL uptake fluorescence, 3 h; 100 = double the neutral-control signal; activation, % at 12.5 µM; 0.096% of 320,000 active;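 active = mean replicate activation of at least 60% and every replicate at or above 60%; inconclusive = mean or all-replicate condition met, but not both; inactive = mean below 60% and not all replicates reaching 60%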;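 note: 0% = median plate neutral-control signal and 100% = twice that signal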
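Material – SR-BI-overexpressing, LDLR-lacking CHO cells · Medium – BSA-supplemented, HEPES-buffered Ham's F12, pH 7.4 · Doses – single concentration · Times – compound with DiI-HDL co-incubation, 3 h at 37 °C · Measured by – bottom-read fluorescence, 550/595 nm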
HGIII-sPLA2 inh: Blocks human group III sPLA2 activity. inhibition, % at 12.2 µM. Q9NZ20. QFRET BODIPY PC-A2 liposome hydrolysis, fluorescence. 0.56% of 370,000 active;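 active = inhibition above mean plus 3 SD of compounds lying within the high and low control bounds, cut at about 19% in these data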;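 note: 0% = median of test compound wells and 100% = no enzyme DMSO wells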
Target sequence (Q9NZ20 whole entry, looked up): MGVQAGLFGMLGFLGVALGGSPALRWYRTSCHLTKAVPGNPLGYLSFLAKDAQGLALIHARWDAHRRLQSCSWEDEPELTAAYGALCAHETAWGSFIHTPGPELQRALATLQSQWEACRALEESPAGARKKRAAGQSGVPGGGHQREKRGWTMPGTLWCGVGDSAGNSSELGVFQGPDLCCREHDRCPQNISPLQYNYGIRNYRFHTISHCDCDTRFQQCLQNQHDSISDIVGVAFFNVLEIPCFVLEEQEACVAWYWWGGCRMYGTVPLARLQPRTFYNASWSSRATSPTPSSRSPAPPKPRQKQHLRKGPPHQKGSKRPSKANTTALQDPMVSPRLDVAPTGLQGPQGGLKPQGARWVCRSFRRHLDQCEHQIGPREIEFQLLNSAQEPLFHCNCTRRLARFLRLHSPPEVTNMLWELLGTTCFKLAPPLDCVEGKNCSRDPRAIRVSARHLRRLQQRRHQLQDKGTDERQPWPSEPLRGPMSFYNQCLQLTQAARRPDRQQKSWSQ
NSD2 inh: blocks human histone methyltransferase NSD2; NSD2 peptide methylation, AlphaScreen, 120 min; inhibition, % at 12.5 µM; 0.54% of 310,000 active; in the data active = inhibition above about 50%
XiGFP reactiv: activators of X-chromosome reactivation in mouse fibroblasts; XiGFP mouse fibroblasts, % GFP-positive cells imaging, 3 d; cells co-treated with 5-aza-dC sensitizer; scaled so ellipticine positive control = 100%; activation, % at 7.58 µM; 0.055% of 360,000 active; AID 743238;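 active = mean normalized replicate activation at least 10% and every replicate at or above 10%; inconclusive = only one of the two criteria met; inactive = mean below 10% and not all replicates reach 10%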;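 note: 0% = median of on-plate neutral control wells and 100% = ellipticine 6 µM median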
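assay system = SV40-immortalized XiGFP fibroblast cells, line 68-5-11 | buffer or medium = DMEM plus 5-aza-dC sensitizer | doses = single-point pinned compound dosing | times = 3-day compound exposure, then 15 min fixation at room temperature | benchmarks = positive control ellipticine, 6 µM final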
ARNT TACC3 PPI: disruptors of human ARNT/TACC3 interaction; AlphaScreen His-ARNT PAS-B/GST-TACC3 binding, luminescence; TACC3 fragment carries E629A point mutation; inhibition, % at 9.99 µM; 0.66% of 390,000 active;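 active = mean inhibition of replicates at least 50% and at least half of replicates each reaching 50%; inconclusive = half or more replicates reach 50% but mean below 50%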;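 note: 0% = complete ARNT plus TACC3 wells and 100% = ARNT alone without TACC3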
sPLA2 confirm: human GIII-sPLA2 inhibition, confirmation; recombinant hGIII-sPLA2, BODIPY PC-A2 QFRET fluorescence; shares compounds with HGIII-sPLA2 inh; inhibition, % at 12.2 µM; 34% of 2,000 active;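 active = mean inhibition across triplicates above the hit cutoff set in the earlier primary screen, cut at about 19% in these data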;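 note: 0% = enzyme with DMSO and 100% = DMSO wells lacking enzyme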
535nm interf: counter-screen for HGIII-sPLA2 inhibitors: 535nm fluorescence interference | inhibition, % at 12.2 µM | BODIPY FL product fluorescence interference, QFRET | 8.5% of 2,000 active | shares compounds with HGIII-sPLA2 inh;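 active = average inhibition above the solvent-only control mean plus 3 SD, cut at about 6% in these data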;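 note: 0% = DMSO with substrate plus product and 100% = DMSO with substrate alone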
* marks the source's active call; other numbers are inactive results; ? = inconclusive; / = no result shown; ! = a repeat was not active.

SMILES	SR-BI DiI inh	SR-BI DiI-HDL act	HGIII-sPLA2 inh	NSD2 inh	XiGFP reactiv	ARNT TACC3 PPI	sPLA2 confirm	535nm interf
CCOC(=O)[C@H]1[C@H]2COc3cc(OC)ccc3[C@@H]2N2C(=O)c3ccc(C)cc3NC(=O)[C@@]12C	18.4	-18.4	25.3*	/	0.4	-8.1	12.8	-10.2
CCC1=NN(C(=O)c2ccccc2[N+](=O)[O-])C(O)(c2ccccc2)C1 (configuration not stated)	/	/	22.7*	/	0.0	/	6.7	-1.2
CN(C)S(=O)(=O)c1cccc(NC(=S)N/N=C/c2cc(Br)ccc2O)c1	/	/	38.6*	-4.7	-0.7	62.4*	28.1*	10.8*
CC(C)c1ccc2c(c1)CC[C@H]1[C@](C)(CN)CCC[C@]21C	-0.6	0.6	21.3*!	/	0.3	3.0	21.0*	-27.8
CC(=O)C1=C(C)NC(SCC(N)=O)=C(C#N)C1c1sccc1C (configuration not stated)	/	/	22.6*	/	/	-1.0	7.4	-5.3
O=C(NNC(=S)Nc1ccc(Br)cc1)c1ccccc1Br	15.4	-15.4	34.9*	5.9	-0.1	2.3	26.4*	8.2*
Cc1ccc2c(c1)c1c3n2CCN(CC#N)C3CCC1 (configuration not stated)	15.1	-15.1	21.6*	-0.1	0.0	-2.2	10.8	-5.2
COC(=O)NN=C1CCC(c2ccccc2)CC1 (configuration not stated)	-26.8	26.8	2.1	0.3	0.3	-4.8	/	/
CC1CCCC(C)N1NC(=S)Nc1ccc(OC(F)F)cc1 (configuration not stated)	-10.6	10.6	19.4*	0.7	0.1	4.8	20.0*	-6.5
COc1ccc(-c2csc(N3CCC(C(N)=O)(N4CCCCC4)CC3)n2)cc1	22.3	-22.3	10.0	3.8	/	-7.2	/	/
Cc1ccc(OC(=O)c2sc(Cl)nc2C)cc1C	-4.2	4.2	21.5*	-3.6	-0.1	7.4	0.0	-6.2
O=S(=O)(O)c1cc(O)c(N=Nc2ccc(O)cc2O)c2ccccc12	35.6	-35.6	22.8*	92.4*	0.0	93.5*	18.6	4.2
CCOC(=O)CCS(=O)(=O)c1nc(-c2ccccc2)cc(C(F)(F)F)n1	-8.6	8.6	/	/	/	0.0	/	/
COc1cc2c(c(OC)c1OC)CC(=O)N(C)CC2	4.5	-4.5	13.9	0.0	/	-6.2	/	/
CNc1cncc(-c2cc(OC)c(OC)c(OC)c2)n1	/	/	15.4	-1.6	-0.2	/	/	/
CC(C)NC(=O)Nc1ccc2c(c1)C(=O)N([C@@H](C)CO)C[C@H](C)[C@H](CN(C)C(=O)Cc1ccccc1)OCCCC[C@@H](C)O2	/	/	/	/	0.3	-0.2	/	/
CCOc1ccc(/C=C/C(=O)OC(C)C(=O)NC2CCCCC2C)cc1OC (configuration not stated)	24.1	-24.1	7.1	0.2	0.1	0.6	/	/
Cc1ccc(OCCCN2C(=O)C(=O)c3cccc(C)c32)cc1	24.3	-24.3	25.9*	-0.5	/	0.2	26.0*	-2.9
C[C@@H]1CCCCO[C@H](CN(C)Cc2ccncc2)[C@@H](C)CN([C@@H](C)CO)C(=O)c2cc(NC(=O)C3CCCCC3)ccc2O1	/	/	/	/	0.1	/	/	/
CC(C)NC(=O)COc1coc(CN2CCN(C(=O)c3ccco3)CC2)cc1=O	-47.9	47.9	2.4	-1.7	0.3	29.9	/	/
CCC(C)NC(=S)N(CCc1ccccc1)Cc1cc2cc(OC)c(OC)cc2[nH]c1=O (configuration not stated)	1.0	-1.0	20.5*	-3.5	-0.1	9.1	20.3*	-16.4
CC1=NN(c2ccccc2)C(=O)/C1=C/C=C/c1ccccc1	-15.8	15.8	23.0*	6.6	0.8	-21.1	46.0*	10.8*
CCCNC(=S)N1CCC(C(=O)c2ccc(Cl)cc2)CC1	15.3	-15.3	16.7	3.5	0.1	5.2	/	/

High-throughput results deposited in PubChem by several laboratories.
